# ZTA DNA inh = counter-screen for EBNA-1 inhibitors: inhibitors of Epstein-Barr virus ZTA; ZTA-DNA binding, fluorescence polarization; inhibition, % at 11 µM; 320,000 compounds, 0.15% hits; in the data active means inhibition above about 33%
# ARFGAP1 inh = inhibitors of rat ARFGAP1 GAP activity, primary screen, biochemical, fluorescence polarization, GDP tracer; ADP-ribosylation factor GTPase-activating protein 1 (Rattus norvegicus), Q62848; Arfgap1-stimulated ARF1 GTP hydrolysis, GDP FP detection; inhibition, % at 16.5 µM; 360,000 compounds, 0.26% hits;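 active means inhibition above a per-plate limit, mean inhibition of low control wells plus 3 SD, cut at about 25% in these data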;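 further: 0% = DMSO wells with enzyme and 100% = wells lacking Arfgap1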
# Target sequence (Q62848 1-136 limits assumed): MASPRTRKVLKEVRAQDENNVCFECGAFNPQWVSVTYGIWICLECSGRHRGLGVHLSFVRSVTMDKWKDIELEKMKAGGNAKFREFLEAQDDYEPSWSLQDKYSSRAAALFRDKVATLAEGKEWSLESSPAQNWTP
#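 Material – truncated rat Arfgap1 GAP domain · Buffer or medium – HEPES-based buffer, pH 7.5 · Reagent – human ARF1(Δ1-17)-GTP substrate · Dosing – 16.5 µM single point, 1.26% DMSO · Schedule – GTP hydrolysis reaction 2 h at 25 °C · Technique – GDP detection by fluorescence polarization · Benchmarks – No-Arfgap1 wells (100%) versus DMSO full-reaction wells (0%) · Repeats – single replicate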
# EBNA-1 inhibitor = EBNA-1 DNA-binding inhibitors, primary screen, biochemical, fluorescence polarization. inhibition, % at 14.8 µM. 300,000 compounds, 0.34% hits; in the data active means inhibition above about 28%
# ASAP1 GAP inh = inhibitors of human ASAP1 ArfGAP activity, primary screen, biochemical, fluorescence polarization | AID 624377, 2012 | ASAP1-stimulated ARF1 GTP hydrolysis, GDP FP detection | inhibition, % at 16.5 µM | 360,000 compounds, 0.19% hits | Arf-GAP with SH3 domain, ANK repeat and PH domain-containing protein 1 (Homo sapiens), …; in the data active means inhibition above about 25%;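 further: 0% = vehicle with enzyme and substrate and 100% = no enzyme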
# ZTA inh confirm = EBV Zta binding to ZRE DNA, inhibitors, confirmation, biochemical, fluorescence polarization, triplicate | shares compounds with ZTA DNA inh | inhibition, % at 11.1 µM | 320 compounds, 30% hits;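 active means mean inhibition across triplicate runs above the hit threshold derived for the original primary screen, cut at about 33% in these data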;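 further: 0% = Zta with DMSO and 100% = wells lacking Zta protein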
# EBNA-1 counter = EBNA-1 DNA-binding inhibition, counter-screen for ZTA inhibitor project, biochemical, fluorescence polarization; 320 tested, under 10 active; inhibition, % at 14.8 µM; shares compounds with ZTA DNA inh; call rule not given here
# ASAP1 GAP conf = ASAP1 GAP activity inhibitors, confirmation, biochemical, fluorescence polarization, human, triplicate. inhibition, % at 16.5 µM. shares compounds with ASAP1 GAP inh. AID 624431, 2012. 620 compounds, 37% hits. ASAP1-stimulated Arf1 GTPase, GDP fluorescence polarization;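 active means mean inhibition over triplicates exceeds the hit threshold derived for the earlier primary screening run, cut at about 25% in these data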
# ARFGAP1 confirm = ARFGAP1 inhibitor hit confirmation, biochemical, fluorescence polarization, triplicate; inhibition, % at 16.5 µM; AID 651608, 2012; 890 compounds, 30% hits; shares compounds with ARFGAP1 inh; ARFGAP1-stimulated ARF1 GTP hydrolysis, GDP tracer FP;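 active means average inhibition over triplicates above the hit cutoff set in the earlier primary screen, cut at about 25% in these data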;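 further: 0% = Arfgap1 plus ARF1-GTP with DMSO and 100% = wells lacking Arfgap1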
# Target sequence (Q62848 whole entry, looked up): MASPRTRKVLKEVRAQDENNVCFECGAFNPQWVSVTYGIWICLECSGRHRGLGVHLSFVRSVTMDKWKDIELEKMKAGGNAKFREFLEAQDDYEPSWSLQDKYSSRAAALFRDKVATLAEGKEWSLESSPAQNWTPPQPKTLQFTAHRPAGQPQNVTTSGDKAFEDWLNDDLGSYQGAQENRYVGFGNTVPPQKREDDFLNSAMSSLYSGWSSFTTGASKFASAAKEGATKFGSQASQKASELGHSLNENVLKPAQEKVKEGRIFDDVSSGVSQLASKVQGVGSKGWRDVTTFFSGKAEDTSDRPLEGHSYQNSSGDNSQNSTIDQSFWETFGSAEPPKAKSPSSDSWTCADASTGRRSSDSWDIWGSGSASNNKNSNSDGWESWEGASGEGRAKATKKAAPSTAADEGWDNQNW
# The depositor's hits bear a star; · = no result given; ! = repeats disagree. Most compounds without a hit are left out; they make up all but 0.75% or so of the library.
SMILES,ZTA DNA inh,ARFGAP1 inh,EBNA-1 inhibitor,ASAP1 GAP inh,ZTA inh confirm,EBNA-1 counter,ASAP1 GAP conf,others
O=C(Nc1cccc(-c2cn3ccccc3n2)c1)c1cc2ccccc2oc1=O,36.4*,47.0*,6.2,35.6*,34.8*,-1.1,62.1*,ARFGAP1 confirm=72.3*
CCN1CCN(Cc2ccc(NC(=O)c3cc(NC(=O)c4cc5cccc(OC)c5o4)cc(OC)c3)cc2C(F)(F)F)CC1,36.8*,19.6,6.3,29.3*!,9.5,-6.2,49.4*,
C#CCOCCOCCOCCNc1nc(N2CCN(C(=O)CCCCCCCCCCNC(=O)[C@H](CO)n3cc(CCCSC)nn3)CC2)nc(N2CCN(C(=O)CCCCCCCCCCNC(=O)[C@H](CCCN=C(N)N)n3cc(C[C@@H](C)CC)nn3)CC2)n1,95.9*,·,2.6,·,68.8*,-6.1,·,
CCN1C[C@@H]2[C@@H]3C(=O)N(Cc4ccccc4)C(=O)[C@@H]3[C@](Cc3ccccc3)(C1=O)N2C(=O)c1ccc(Cl)cc1,·,7.5,·,56.5*,·,·,1.1,
O=C(Nc1ccc(Nc2ccccc2)cc1)c1ccc(Br)cc1,4.0,-13.3,-5.9,3.7,·,·,·,
O=C1C(=Cc2ccc(Br)o2)C(=O)c2ccccc21,51.9*,·,1.6,·,50.7*,13.3,·,
C[C@H](CO)N1C[C@H](C)[C@H](CN(C)C(=O)Nc2ccc(F)cc2)Oc2ncc(Br)cc2C1=O,·,6.3,·,2.8,·,·,·,
CC(=O)c1sc(NC(=O)c2oc3ccc(F)cc3c2C)nc1C,66.9*,3.5,·,12.2,47.0*,7.7,·,
Cn1nnnc1Sc1ncnc2scc(-c3cc4ccccc4o3)c12,37.7*,7.2,·,4.9,30.1,-9.0,·,
O=C(NN=Cc1ccccc1Cl)C(=O)Nc1cccc(C(F)(F)F)c1,·,1.7,·,1.6,·,·,·,
Nc1c(O)ccc2c1C(=O)c1ccccc1C2=O,40.5*,4.3,9.5,6.9,34.5*,6.4,·,
CCOc1ccc(N2C(=O)/C(=C/c3ccccc3)N=C2SC)cc1,41.6*,4.6,-0.6,6.7,1.3,-4.4,·,
Cc1ccccc1OCCCN1CCC(C(O)(c2ccccc2)c2ccccc2)CC1,·,-8.1,·,-5.5,·,·,·,
COCCNc1nc(C)c(C(C)=O)s1,6.4,-6.8,-7.0,26.1*,·,·,3.2,
COC(=O)[C@H](Cc1ccccc1)N1C[C@@H](N2CCC[C@H]2C)CS1(=O)=O,·,-8.3,·,6.4,·,·,·,
Cc1cc(NC(=O)CSc2nnc(NCc3ccccc3)s2)no1,-0.4,6.1,15.7,12.4,·,·,·,
C#CCOCCOCCOCCNc1nc(N2CCN(C(=O)CCCCCCCCCCNC(=O)Cn3cc(C[C@@H](C)O)nn3)CC2)nc(N2CCN(C(=O)CCCCCCCCCCNC(=O)[C@H](CCCCN)n3cc(CCCC(=O)O)nn3)CC2)n1,-2.1,0.7,3.3,15.9,·,·,·,
O=C(CNC(=O)c1ccco1)OCc1ccc(C(=O)Oc2ccccc2)cc1,-1.4,-8.0,-3.7,1.8,·,·,·,
O=C(Nc1ccc(-c2nc3ccc(NC(=O)c4cccs4)cc3[nH]2)cc1)c1cccs1,55.3*,73.0*,-12.1,36.5*,43.0*,3.9,73.6*,ARFGAP1 confirm=123.7*
COC(=O)[C@]1(CC(C)C)NC=C(C(=O)c2ccccc2)[C@@H]1c1cccc(C(F)(F)F)c1,·,5.0,·,3.1,·,·,·,
COc1cccc2c1C(=O)c1c(O)c3c(c(O)c1C2=O)C[C@@](O)(C(=O)CO)C[C@@H]3O[C@H]1C[C@H](N)[C@H](O)[C@H](C)O1,77.9*,-1.2,24.6,-9.0,97.8*,-8.0,·,
COCc1[nH]nc2c1C(c1ccc(F)cc1)N(Cc1ccccc1)C2=O (configuration not stated),·,-20.0,·,-10.9,·,·,·,
COC(=O)CSc1ncnc2scc(-c3ccccc3)c12,-4.9,4.9,-5.7,11.2,·,·,·,
CCOc1cccc(N(C(=O)CNC(=O)c2ccco2)C(C(=O)NCC2CCCO2)c2ccccc2)c1 (configuration not stated),-1.2,3.9,-11.2,25.2*,·,·,0.9,
Cc1cccc(NC(=O)CNC(=O)[C@H](CCc2ccccc2)NC(=O)[C@H]2O[C@@H](n3cnc4c(N)ncnc43)[C@H](O)[C@@H]2O)c1C,·,-9.4,·,1.4,·,·,·,
SMILES,ZTA DNA inh,ARFGAP1 inh,EBNA-1 inhibitor,ASAP1 GAP inh,ZTA inh confirm,EBNA-1 counter,ASAP1 GAP conf,others
CCc1ccc(C(C)NC(=O)c2ccncc2)cc1 (configuration not stated),114.2*,12.1,-6.4,-3.7,-7.3,5.2,·,
CCCCCN(C(=O)Cc1c(C)n(CCCCC)c2ccccc12)c1ccc(Oc2cccnc2)c(C)c1,·,-12.2,·,5.4,·,·,·,
Cc1ccc(NC(=O)CSc2ncccc2C(=O)Oc2cccc([N+](=O)[O-])c2)cc1Cl,-1.3,7.2,-6.2,44.0*,·,·,39.0*,
COC(=O)c1ccc(CNC(=O)CNC(=O)c2sc3ccccc3c2Cl)cc1,83.0*,-11.8,6.4,16.5,69.5*,15.6,·,
O=C(NCc1ccccc1)[C@H]1CCCN1C(=O)[C@H]1CCCN1C(=O)c1ccc(OC(F)(F)F)cc1,·,-7.0,·,-12.0,·,·,·,
Cc1cccc(CN2C(=O)/C(=C\c3ccc(C(=O)NCCCN4CCN(C)CC4)cc3)Oc3ccccc32)c1,69.7*,9.9,5.4,11.4,49.8*,-9.7,·,
N#Cc1ccc(S(=O)(=O)N2CCCc3nc(-c4ccc(Br)cc4)ccc32)cc1,·,-4.0,·,-13.5,·,·,·,
NS(=O)(=O)c1ccc(CCNc2nc3c(-c4cccc(F)c4)nnn3c3ccccc23)cc1,1.3,0.2,1.1,55.4*,·,·,87.6*,
OCC[C@@H]1C[C@H](O)[C@@H](O)[C@@]2(OCc3cc(Cl)ccc32)O1,·,5.4,·,24.9*,·,·,4.2,
Cn1c(=O)c2cc(NCc3ccccc3)nnc2n(C)c1=O,51.5*,27.8*,25.6,43.7*,-11.7,-7.5,8.7,ARFGAP1 confirm=-0.5
